PMC3210410 (Bioorganic & medicinal chemistry letters, 2011)
Read-outs that look alike come from different tables or passages of the source.

Experiments:
Assay type in all cases: biochemical
MMP-13 [1] = target: T1, MMP-13 (Homo sapiens, UniProt P45452); test: FRET triple-helical peptide; details: for MMP-13 % Inhibition: 40 μM compound, fTHP-15 substrate, triplicate
Summary of the method: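 Triple-helical fTHP-15 FRET substrate, whose conformation engages protease secondary binding sites (exosites), cleaved by MMP-13 with each test compound at 40 μM. Activity is reported as percent inhibition from triplicate assays.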

ADAM17/TACE = ADAM17/TACE (Homo sapiens, UniProt P78536); test: TACE inhibition; details: data not shown
ADAM17/TACE, sequence (P78536 215-824): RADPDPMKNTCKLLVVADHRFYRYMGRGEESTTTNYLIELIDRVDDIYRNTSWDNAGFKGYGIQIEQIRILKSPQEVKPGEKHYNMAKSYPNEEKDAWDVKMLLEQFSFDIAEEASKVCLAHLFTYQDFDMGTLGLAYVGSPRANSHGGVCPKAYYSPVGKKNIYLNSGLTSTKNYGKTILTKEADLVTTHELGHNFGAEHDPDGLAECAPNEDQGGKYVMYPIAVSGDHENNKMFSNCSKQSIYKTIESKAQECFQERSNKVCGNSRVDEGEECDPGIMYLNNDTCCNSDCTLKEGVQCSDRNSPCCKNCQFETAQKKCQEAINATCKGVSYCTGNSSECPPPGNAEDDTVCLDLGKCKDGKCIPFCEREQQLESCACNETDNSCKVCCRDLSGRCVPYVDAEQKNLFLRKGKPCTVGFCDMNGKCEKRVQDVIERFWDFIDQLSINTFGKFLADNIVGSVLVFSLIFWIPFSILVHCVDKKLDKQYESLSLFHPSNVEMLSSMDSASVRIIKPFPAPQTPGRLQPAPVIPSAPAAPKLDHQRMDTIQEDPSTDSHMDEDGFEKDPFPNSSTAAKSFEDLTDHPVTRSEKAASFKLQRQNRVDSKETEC

MMP-13 [2] = target: T1, MMP-13; test: Dual inhibition kinetic assays; details: compound 4 with either compound 1 or 3
MMP-13 [3] = target: T1, MMP-13; test: Single inhibitor kinetic assays with MMP-13 and fTHP-15; details: for mode of inhibition of MMP-13-mediated hydrolysis of the fTHP: Lineweaver-Burk plot, lines crossing on X axis
MMP-13 [4] = target: T1, MMP-13; test: RP-HPLC-based secondary screen for artifactual inhibition; details: data not shown
Summary of the method: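 Checks for fluorescence artifacts in the FRET assay. […] fTHP-15 substrate is analysed by RP-HPLC before and after adding test compound, so fluorescence interference can be separated from true inhibition of MMP-13.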

With `Oc1nc(SCc2ccc(Cl)cc2)nc2c1CCC2` [Compound 4] the inhibition at 40 µM (MMP-13 [1]; read-out: Inhibition (%) at [inhibitor] = 40 μM, MMP-13) was 51%, the “inhibition of TACE” value (ADAM17/TACE) was “do not inhibit” and the “binding relation in dual inhibition kinetics” value (MMP-13 [2]) was “non-mutually exclusive binding”.
In the case of `CCCc1cc(O)nc(SCc2ccc(Cl)cc2)n1` [Compound 9], the “MMP-13 % Inhibition” value (MMP-13 [1]; SD <10% (Table 1)) is reported as “inactive”.
In the case of `Oc1nc(SCc2ccc(Cl)cc2)nc2ccccc12` [Compound 16], the “MMP-13 % Inhibition” value (MMP-13 [1]; SD <10% (Table 1)) is reported as “inactive”.
`Oc1[nH]c(SCc2ccc(Cl)cc2)nc2nncc1-2` [Compound 17] was tested, and the “MMP-13 % Inhibition” value (MMP-13 [1]; SD <10% (Table 1)) was “inactive”.
`O=c1[nH]c(SCc2ccc(Cl)cc2)nc(O)c1Cc1ccccc1` [Compound 18] was tested, and the “MMP-13 % Inhibition” value (MMP-13 [1]; SD <10% (Table 1)) was “inactive”.
In the case of `CC(=O)Nc1c(O)nc(SCc2ccc(Cl)cc2)nc1O` [Compound 19], the “MMP-13 % Inhibition” value (MMP-13 [1]; SD <10% (Table 1)) is reported as “inactive”.
`Cc1ccc(CSc2nc(O)c3c(n2)CCC3)cc1` [Compound 20, 2-[(4-methylphenyl)methylsulfanyl]-1,5,6,7-tetrahydrocyclopenta[d]pyrimidin-4-one] was tested, and the inhibition at 40 µM (MMP-13 [1]; read-out: MMP-13 % Inhibition) was 68.7%, the “mode of inhibition of MMP-13-mediated hydrolysis of the fTHP” value (MMP-13 [3]) was “non-competitive” and the “fold more potent as MMP-13 inhibitor than lead compound 4” value (MMP-13 [3]; relative to compound 4) was “approximately 5 fold”. The “inhibition in RP-HPLC secondary screen” value (MMP-13 [4]) was “inhibitors” and the “inhibition of TACE” value (ADAM17/TACE) was “do not inhibit”.
`COC(=O)c1ccc(CSc2nc3c(c(=O)[nH]2)CCC3)cc1` [Compound 24, methyl 4-[(4-oxo-1,5,6,7-tetrahydrocyclopenta[d]pyrimidin-2-yl)sulfanylmethyl] benzoate] was tested, and the inhibition at 40 µM (MMP-13 [1]; read-out: MMP-13 % Inhibition) was 62.5%, the “mode of inhibition of MMP-13-mediated hydrolysis of the fTHP” value (MMP-13 [3]) was “non-competitive” and the “inhibition in RP-HPLC secondary screen” value (MMP-13 [4]) was “inhibitors”. For the same compound, the “inhibition of TACE” value (ADAM17/TACE) was “do not inhibit”.
In the case of `O=C(CSc1nc2c(c(=O)[nH]1)CCC2)c1ccccc1` [Compound 30], the “MMP-13 % Inhibition” value (MMP-13 [1]; SD <10% (Table 2)) is reported as “inactive”.
With `O=c1[nH]c(SCc2coc(-c3cccc(Cl)c3)n2)nc2c1CCC2` [Compound 31] the “MMP-13 % Inhibition” value (MMP-13 [1]; SD <10% (Table 2)) was “inactive”.
`Cc1oc(-c2cccc(Cl)c2)cc1CSc1nc2c(c(=O)[nH]1)CCC2` [Compound 32] was tested, and the “MMP-13 % Inhibition” value (MMP-13 [1]; SD <10% (Table 2)) was “Inactive”.
For `Cc1cccc(CSc2nc(O)c3c(n2)CCCC3)c1` [Compound 34], the “MMP-13 % Inhibition” value (MMP-13 [1]; SD <10% (Table 2)) was “inactive”.
